According to article PMC3873039 (Anti-Cancer Agents in Medicinal Chemistry, 2013):

Columns and labels:
K562 [1] = test: Hoechst 33342 nuclear morphological analysis of apoptosis; assay type: cell-based; conditions: Homo sapiens, K562, 24 h, read-out: AP50 (50% induction of apoptosis), Hoechst 33342 staining (Hoe)
Procedure, shortened: (§1)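 Seeded at 0.5 x 10⁶ cells/well in 12-well plates and treated 24 h. Cells were pelleted (400 g, 5 min, 4 °C), washed in PBS, fixed in 4% paraformaldehyde, cytospun, air-dried, then stained with 10 μg/ml Hoechst 33342 for 10 min in the dark. Fluorescence microscopy: 200 cells counted, scored by condensed/intense nuclei, shrinkage, blebbing and apoptotic bodies. % apoptotic nuclei calculated. AP50 = concentration giving 50% apoptotic cells.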

KG1a [2] = test: CellTiter-Glo luminescent cell viability assay; assay type: cell-based, human; conditions: 24 h; for IC50: Homo sapiens, KG-1a, read-out: IC50 (50% inhibition of cellular proliferation); for The lowest dose of polyphenols at which there was a significant inhibition of cell proliferation compared to the vehicle control: KG1a, doses 0, 2, 10, 50, 250, 500 µM, p<0.05
Procedure, shortened: (§2)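 Cells grown in RPMI 1640 with 10% FBS, 1.5 mM L-glutamine and penicillin/streptomycin at 37 °C, 5% CO2. Seeded at 2.5 x 10³ cells/well and exposed 24 h to ethanol-dissolved test compound (0, 2, 10, 50, 250, 500 µM) with 0.1% ethanol vehicle. ATP luminescence normalized to vehicle (100%). IC50 taken from linear regression. Lowest significant dose set by one-way ANOVA/Tukey, p<0.05. Triplicates, three independent experiments.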

THP-1 [3] = test: Hoechst 33342 nuclear morphological analysis of apoptosis; assay type: cell-based; conditions: Homo sapiens, THP-1, 24 h, read-out: AP50 (50% induction of apoptosis), Hoechst 33342 staining (Hoe)
Procedure, shortened: as §1

non-tumor cells (CD34+) [4] = test: Hoechst 33342 nuclear morphological analysis of apoptosis; assay type: cell-based; conditions: 24 h, read-out: AP50 (50% induction of apoptosis), Hoechst 33342 staining (Hoe)
Procedure, shortened: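 CD34+ cells treated 24 h across the IC25–IC50 range, then pelleted (400 g, 4 °C) and fixed in 4% paraformaldehyde/PBS. Cytospins were air-dried and stained with 10 μg/ml Hoechst 33342 for 10 min in the dark, then viewed by fluorescence microscopy. 200 cells were scored per sample as % apoptotic nuclei (shrinkage, blebbing, chromatin condensation, apoptotic bodies). AP50 = concentration giving 50% apoptosis.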

THP-1 [5] = test: Cell cycle analysis, propidium iodide flow cytometry; assay type: cell-based, human; conditions: THP-1, IC50 dose, 24 h; vehicle control G0/G1 = 42.3%
Procedure, shortened: (§3)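 Seeded at 0.5 x 10^6 cells per well in 12-well plates and treated 24 h at the IC50 concentration of each test compound from CellTiter-Glo. Cells were pelleted (400 g, 5 min), PBS-washed and fixed in 80% ethanol overnight at -20 °C. Staining used 50 µg/mL PI plus RNase overnight at 4 °C.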

KG1a [6] = test: as above; assay type: cell-based, human; conditions: IC50 dose, 24 h, vehicle control G0/G1 = 44.6%
Procedure, shortened: as §3

HL60 [7] = test: NucView caspase 3 activity assay by flow cytometry; assay type: cell-based, human; conditions: for The lowest dose of polyphenols at which there was a significant induction of apoptosis compared to the vehicle control: HL60, caspase 3 activity, 24 h, p<0.05; for EC50: Homo sapiens, HL-60, 24 h, read-out: AP50 (50% induction of apoptosis), Caspase 3 activity assay (C3)
Procedure, shortened: (§4)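 Seeded at 0.5 x 10⁶ cells/well and treated 24 h, with series of 0–50 or 0–250 µM depending on compound. Normalized to vehicle (0% apoptosis). Mean ± STD, three independent experiments in triplicate. One-way ANOVA/Tukey, p<0.05. AP50 = concentration giving 50% apoptotic cells.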

U937 [8] = test: NucView caspase 3 activity assay by flow cytometry; assay type: cell-based, human; conditions: for EC50: Homo sapiens, U-937, 24 h, read-out: AP50 (50% induction of apoptosis), Caspase 3 activity assay (C3); for The lowest dose of polyphenols at which there was a significant induction of apoptosis compared to the vehicle control: U937, caspase 3 activity, 24 h, p<0.05
Procedure, shortened: as §4

non-tumor cells (CD34+) [9] = test: NucView caspase 3 activity assay by flow cytometry; assay type: cell-based; conditions: 24 h; for EC50: read-out: AP50 (50% induction of apoptosis), Caspase 3 activity assay (C3); for The lowest dose of polyphenols at which there was a significant induction of apoptosis compared to the vehicle control: CD34+ non-tumour control cells, caspase 3 activity, p<0.05
CCRF-CEM [10] = test: NucView caspase 3 activity assay by flow cytometry; assay type: cell-based, human; conditions: 24 h; for EC50: Homo sapiens, read-out: AP50 (50% induction of apoptosis), Caspase 3 activity assay (C3); for The lowest dose of polyphenols at which there was a significant induction of apoptosis compared to the vehicle control: caspase 3 activity, p<0.05
Procedure, shortened: as §4

[11] = test system: non-tumor cord blood (CD34+) cells; test: CellTiter-Glo luminescent cell viability assay; assay type: cell-based; conditions: 24 h; for IC50: read-out: IC50 (50% inhibition of cellular proliferation), CD34+ non-tumour control cells, 24 h treatment; for The lowest dose of polyphenols at which there was a significant inhibition of cell proliferation compared to the vehicle control: CD34+ non-tumour control cells, doses 0, 2, 10, 50, 250, 500 µM, p<0.05
Procedure, shortened: as §2

MOLT-3 = test: Hoechst 33342 nuclear morphological analysis of apoptosis; assay type: cell-based; conditions: Homo sapiens, MOLT-3, 24 h, read-out: AP50 (50% induction of apoptosis), Hoechst 33342 staining (Hoe)
Procedure, shortened: as §1

HL60 [12] = test: as above; assay type: cell-based; conditions: Homo sapiens, HL-60, 24 h, read-out: AP50 (50% induction of apoptosis), Hoechst 33342 staining (Hoe)
Procedure, shortened: as §1

JURKAT = test: CellTiter-Glo luminescent cell viability assay; assay type: cell-based, human; conditions: 24 h, doses 0, 2, 10, 50, 250, 500 µM, p<0.05
Procedure, shortened: as §2

K562 [13] = test: CellTiter-Glo luminescent cell viability assay; assay type: cell-based, human; conditions: K562, 24 h, doses 0, 2, 10, 50, 250, 500 µM, p<0.05
Procedure, shortened: as §2

THP-1 [14] = test: CellTiter-Glo luminescent cell viability assay; assay type: cell-based, human; conditions: THP-1, 24 h, doses 0, 2, 10, 50, 250, 500 µM, p<0.05
Procedure, shortened: as §2

KG1a [15] = test: NucView caspase 3 activity assay by flow cytometry; assay type: cell-based, human; conditions: 24 h; for EC50: Homo sapiens, KG-1a, read-out: AP50 (50% induction of apoptosis), Caspase 3 activity assay (C3); for The lowest dose of polyphenols at which there was a significant induction of apoptosis compared to the vehicle control: KG1a, caspase 3 activity, p<0.05
Procedure, shortened: as §4

[16] = test system: non-tumor progenitor cells (CD34+); test: Cell cycle analysis, propidium iodide flow cytometry; assay type: cell-based; conditions: 24 h, within the IC50 ranges used to treat the leukemic cell lines
U937 [17] = test: Hoechst 33342 nuclear morphological analysis of apoptosis; assay type: cell-based; conditions: Homo sapiens, U-937, 24 h, read-out: AP50 (50% induction of apoptosis), Hoechst 33342 staining (Hoe)
Procedure, shortened: as §1

HL60 [18] = test: Cell cycle analysis, propidium iodide flow cytometry; assay type: cell-based, human; conditions: HL60, IC50 dose, 24 h; vehicle control G0/G1 = 56.8%
Procedure, shortened: as §3

CCRF-CEM [19] = test: as above; assay type: cell-based, human; conditions: IC50 dose, 24 h
Procedure, shortened: as §3

KG1a [20] = test: Hoechst 33342 nuclear morphological analysis of apoptosis; assay type: cell-based; conditions: Homo sapiens, KG-1a, 24 h, read-out: AP50 (50% induction of apoptosis), Hoechst 33342 staining (Hoe)
Procedure, shortened: as §1

## O=c1c(O)c(-c2ccc(O)c(O)c2)oc2cc(O)cc(O)c12 [Quercetin]
K562 [1]
  EC50: 205 µM
KG1a [2]
  IC50: 155 µM
  The lowest dose of polyphenols at which there was a significant inhibition of cell proliferation compared to the vehicle control: 10 µM
THP-1 [3]
  EC50: > 500 µM
non-tumor cells (CD34+) [4]
  EC50: > 500 µM
THP-1 [5]
  Percentage of cells in G0/G1 phase of cell cycle (significant accumulation): G0/G1 =52%
KG1a [6]
  Percentage of cells in G0/G1 phase of cell cycle (significant accumulation): G0/G1=52%
HL60 [7]
  The lowest dose of polyphenols at which there was a significant induction of apoptosis compared to the vehicle control: 10 µM
  EC50: 50 µM
U937 [8]
  EC50: 50 µM
  The lowest dose of polyphenols at which there was a significant induction of apoptosis compared to the vehicle control: 2 µM
non-tumor cells (CD34+) [9]
  EC50: > 50 µM
  The lowest dose of polyphenols at which there was a significant induction of apoptosis compared to the vehicle control: 50 µM
CCRF-CEM [10]
  EC50: 50 µM
  The lowest dose of polyphenols at which there was a significant induction of apoptosis compared to the vehicle control: 2 µM
[11]
  IC50: > 500 µM
  The lowest dose of polyphenols at which there was a significant inhibition of cell proliferation compared to the vehicle control: 250 µM
MOLT-3
  EC50: 50 µM
HL60 [12]
  EC50: 50 µM
JURKAT
  The lowest dose of polyphenols at which there was a significant inhibition of cell proliferation compared to the vehicle control: 2 µM
K562 [13]
  The lowest dose of polyphenols at which there was a significant inhibition of cell proliferation compared to the vehicle control: 2 µM
THP-1 [14]
  The lowest dose of polyphenols at which there was a significant inhibition of cell proliferation compared to the vehicle control: 2 µM
KG1a [15]
  EC50: > 50 µM
  The lowest dose of polyphenols at which there was a significant induction of apoptosis compared to the vehicle control: 10 µM
[16]
  Cell cycle arrest in non-tumour control cells: No Arrest <50µM
U937 [17]
  EC50: 50 µM
HL60 [18]
  Percentage of cells in G0/G1 phase of cell cycle (significant accumulation): G0/G1 =66.2%
CCRF-CEM [19]; vehicle control S = 47.2%
  Percentage of cells in S phase of cell cycle (significant accumulation): S = 51.4%
KG1a [20]
  EC50: 125 µM

## O=C(O)c1cc(O)c2c(c1)C(=O)c1cccc(O)c1C2=O [Rhein]
K562 [1]
  EC50: > 500 µM
KG1a [2]
  IC50: 169 µM
  The lowest dose of polyphenols at which there was a significant inhibition of cell proliferation compared to the vehicle control: 50 µM
THP-1 [3]
  EC50: 60 µM
non-tumor cells (CD34+) [4]
  EC50: > 500 µM
THP-1 [5]
  Percentage of cells in G0/G1 phase of cell cycle (significant accumulation): G0/G1 =47%
KG1a [6]
  Percentage of cells in G0/G1 phase of cell cycle (significant accumulation): G0/G1 =49%
HL60 [7]
  The lowest dose of polyphenols at which there was a significant induction of apoptosis compared to the vehicle control: 50 µM
  EC50: > 250 µM
U937 [8]
  EC50: 60 µM
  The lowest dose of polyphenols at which there was a significant induction of apoptosis compared to the vehicle control: 50 µM
non-tumor cells (CD34+) [9]
  EC50: > 250 µM
  The lowest dose of polyphenols at which there was a significant induction of apoptosis compared to the vehicle control: 50 µM
CCRF-CEM [10]
  EC50: 200 µM
  The lowest dose of polyphenols at which there was a significant induction of apoptosis compared to the vehicle control: 50 µM
[11]
  IC50: 380 µM
  The lowest dose of polyphenols at which there was a significant inhibition of cell proliferation compared to the vehicle control: 250 µM
MOLT-3
  EC50: 265 µM
HL60 [12]
  EC50: > 500 µM
JURKAT
  The lowest dose of polyphenols at which there was a significant inhibition of cell proliferation compared to the vehicle control: 50 µM
K562 [13]
  The lowest dose of polyphenols at which there was a significant inhibition of cell proliferation compared to the vehicle control: 50 µM
THP-1 [14]
  The lowest dose of polyphenols at which there was a significant inhibition of cell proliferation compared to the vehicle control: 50 µM
KG1a [15]
  EC50: > 250 µM
  The lowest dose of polyphenols at which there was a significant induction of apoptosis compared to the vehicle control: 50 µM
[16]
  Cell cycle arrest in non-tumour control cells: No Arrest <50µM
U937 [17]
  EC50: 140 µM
HL60 [18]
  Percentage of cells in G0/G1 phase of cell cycle (significant accumulation): G0/G1=65%
CCRF-CEM [19]; vehicle control G0/G1 = 41.9%
  Percentage of cells in G0/G1 phase of cell cycle (significant accumulation): G0/G1 =54%
KG1a [20]
  EC50: > 500 µM
